For data set [1], the target named is NACHT, LRR and PYD domains-containing protein 3 (Mus musculus, UniProt Q8R4B8). In words: Inhibition of NLRP3 inflammasome activation in LPS treated mouse J774.A1 cells assessed as inhibition of ATP-stimulated IL-1beta secretion pre-incubated for 30 mins followed by ATP addition measured after 30 mins by ELISA. Particulars: for pIC50: read-out: IC50; for IC50: j774.a1. The data set is classed as cell-based. The method in brief: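 Murine J774A.1 macrophages seeded at 1×10^5 cells/well overnight, then primed with E. coli O111:B4 LPS (final 1 µg/mL) for 4.5 h. Compounds added for 30 min, then ATP (5 mM) for 30 min to activate NLRP3. IL-1β released into the supernatant quantified by mouse IL-1β ELISA.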
Chain of NACHT, LRR and PYD domains-containing protein 3 (Q8R4B8 whole entry, the tested form may be a part): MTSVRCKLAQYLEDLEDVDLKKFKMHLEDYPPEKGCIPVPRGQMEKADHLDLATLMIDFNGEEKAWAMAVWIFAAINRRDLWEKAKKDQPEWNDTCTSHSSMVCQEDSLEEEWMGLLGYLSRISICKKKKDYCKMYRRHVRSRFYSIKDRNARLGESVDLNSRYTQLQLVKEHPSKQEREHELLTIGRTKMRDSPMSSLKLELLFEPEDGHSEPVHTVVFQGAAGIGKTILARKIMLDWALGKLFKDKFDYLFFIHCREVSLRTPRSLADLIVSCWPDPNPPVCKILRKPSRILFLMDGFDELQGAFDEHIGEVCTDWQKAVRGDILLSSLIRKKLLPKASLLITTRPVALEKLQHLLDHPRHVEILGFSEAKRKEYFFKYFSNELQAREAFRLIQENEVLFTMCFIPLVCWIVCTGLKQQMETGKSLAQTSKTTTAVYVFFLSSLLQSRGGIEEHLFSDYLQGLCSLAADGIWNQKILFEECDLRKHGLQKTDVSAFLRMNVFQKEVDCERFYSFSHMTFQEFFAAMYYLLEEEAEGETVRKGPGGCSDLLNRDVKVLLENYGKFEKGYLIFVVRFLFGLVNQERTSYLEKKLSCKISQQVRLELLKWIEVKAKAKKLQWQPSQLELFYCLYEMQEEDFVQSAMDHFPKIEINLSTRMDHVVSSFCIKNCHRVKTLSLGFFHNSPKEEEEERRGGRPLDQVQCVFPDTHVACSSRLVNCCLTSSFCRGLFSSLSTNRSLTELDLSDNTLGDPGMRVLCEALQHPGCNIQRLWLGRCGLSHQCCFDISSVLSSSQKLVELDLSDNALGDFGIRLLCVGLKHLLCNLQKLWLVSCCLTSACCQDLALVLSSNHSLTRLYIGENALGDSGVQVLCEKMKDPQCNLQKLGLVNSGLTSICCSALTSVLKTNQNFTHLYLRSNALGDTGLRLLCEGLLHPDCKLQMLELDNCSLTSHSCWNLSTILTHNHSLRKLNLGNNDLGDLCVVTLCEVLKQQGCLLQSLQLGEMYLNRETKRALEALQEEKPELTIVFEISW
On the technique in general: An ELISA detects its analyte on a solid surface through an enzyme-linked reagent.

The nature of data set [2]: Drug uptake in monkey brain assessed as standardized uptake value at iv administration by PET/MR imaging analysis. The data set is classed as ADME, organism-based, Macaca mulatta. Particulars: rhesus monkey, in vivo. The essentials: (§1)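 Single rhesus macaque (n=1). Radiotracer 5.20 mCi given i.v. through an antecubital catheter. Dynamic PET/MR acquired on a 3T scanner with a BrainPET insert, 3D-OSEM reconstruction, registration to the INIA19/NeuroMaps atlas. Regional activity expressed as SUV, with an arterial line for plasma metabolite analysis.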

Data set [3] in a line: Drug uptake in monkey cerebellum at iv administration by PET/MR imaging analysis. The data set is classed as ADME, organism-based, Macaca mulatta. Particulars: rhesus monkey, in vivo. The essentials: as §1
Data set [4] is described as follows: Drug uptake in monkey hippocampus at iv administration by PET/MR imaging analysis. The data set is classed as ADME, organism-based, Macaca mulatta. Conditions: rhesus monkey, in vivo. The essentials:
as §1

A short description of data set [5]: Drug uptake in monkey insula at iv administration by PET/MR imaging analysis. The data set is classed as ADME, organism-based, Macaca mulatta. Particulars: rhesus monkey, in vivo. The essentials:
as §1

A short description of data set [6]: Drug uptake in monkey putamen at iv administration by PET/MR imaging analysis. The data set is classed as ADME, organism-based, Macaca mulatta. Conditions: rhesus monkey, in vivo. The method in brief:
as §1

Data set [7] can be described thus: Drug uptake in monkey thalamus at iv administration by PET/MR imaging analysis. Particulars: rhesus monkey, in vivo. The data set is classed as ADME, organism-based, Macaca mulatta. The method in brief: as §1
Data set [8] deals with T1, Interferon-inducible protein AIM2 (Mus musculus) (UniProt Q91VJ1).
T1 sequence (whole entry): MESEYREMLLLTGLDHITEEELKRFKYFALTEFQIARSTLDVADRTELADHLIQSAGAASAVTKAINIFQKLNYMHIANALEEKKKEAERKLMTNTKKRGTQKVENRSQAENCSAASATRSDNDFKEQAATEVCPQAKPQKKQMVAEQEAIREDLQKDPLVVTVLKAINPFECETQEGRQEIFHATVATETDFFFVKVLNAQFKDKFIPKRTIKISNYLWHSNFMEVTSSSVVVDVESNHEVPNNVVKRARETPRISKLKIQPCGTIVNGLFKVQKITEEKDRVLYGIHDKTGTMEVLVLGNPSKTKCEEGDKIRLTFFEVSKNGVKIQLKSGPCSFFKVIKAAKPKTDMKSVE
Kind of data set: Inhibition of AIM2 inflammasome activation in LPS treated mouse J774.A1 cells assessed as inhibition of IL-1beta secretion at 3 uM pre-incubated for 1 hr followed by Poly (dA:dT) stimulation for 4 hrs by ELISA. The data set is classed as cell-based. Particulars: time 5.0 hrs. The essentials: (§2)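 J774A.1 cells at 1×10^5/well, plated overnight. Co-treated with LPS (1 µg/mL) and compound for 1 h. AIM2 triggered by poly(dA:dT) (4 µg/mL) transfected with Lipofectamine 2000 for 4 h. NLRC4 triggered by flagellin (1 µg/mL) delivered with a transfection kit for 6 h. Supernatant IL-1β read by mouse ELISA.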

For data set [9], the target named is T1, Interferon-inducible protein AIM2 (Mus musculus). In words: Inhibition of AIM2 inflammasome activation in LPS treated mouse J774.A1 cells assessed as inhibition of IL-1beta secretion at 10 uM pre-incubated for 1 hr followed by Poly (dA:dT) stimulation for 4 hrs by ELISA. The data set is classed as cell-based. Particulars: time 5.0 hrs. The essentials: as §2

In data set [10] the target is NLR family CARD domain-containing protein 4 (Mus musculus) (UniProt Q3UP24). In words: Inhibition of NLRC4 inflammasome activation in LPS treated mouse J774.A1 cells assessed as inhibition of IL-1beta secretion at 3 uM pre-incubated for 1 hr followed by flagellin stimulation for 6 hrs by ELISA. The data set is classed as cell-based. Particulars: time 7.0 hrs. The method in brief: as §2
Chain of NLR family CARD domain-containing protein 4 (Mus musculus) (Q3UP24 whole entry, the tested form may be a part): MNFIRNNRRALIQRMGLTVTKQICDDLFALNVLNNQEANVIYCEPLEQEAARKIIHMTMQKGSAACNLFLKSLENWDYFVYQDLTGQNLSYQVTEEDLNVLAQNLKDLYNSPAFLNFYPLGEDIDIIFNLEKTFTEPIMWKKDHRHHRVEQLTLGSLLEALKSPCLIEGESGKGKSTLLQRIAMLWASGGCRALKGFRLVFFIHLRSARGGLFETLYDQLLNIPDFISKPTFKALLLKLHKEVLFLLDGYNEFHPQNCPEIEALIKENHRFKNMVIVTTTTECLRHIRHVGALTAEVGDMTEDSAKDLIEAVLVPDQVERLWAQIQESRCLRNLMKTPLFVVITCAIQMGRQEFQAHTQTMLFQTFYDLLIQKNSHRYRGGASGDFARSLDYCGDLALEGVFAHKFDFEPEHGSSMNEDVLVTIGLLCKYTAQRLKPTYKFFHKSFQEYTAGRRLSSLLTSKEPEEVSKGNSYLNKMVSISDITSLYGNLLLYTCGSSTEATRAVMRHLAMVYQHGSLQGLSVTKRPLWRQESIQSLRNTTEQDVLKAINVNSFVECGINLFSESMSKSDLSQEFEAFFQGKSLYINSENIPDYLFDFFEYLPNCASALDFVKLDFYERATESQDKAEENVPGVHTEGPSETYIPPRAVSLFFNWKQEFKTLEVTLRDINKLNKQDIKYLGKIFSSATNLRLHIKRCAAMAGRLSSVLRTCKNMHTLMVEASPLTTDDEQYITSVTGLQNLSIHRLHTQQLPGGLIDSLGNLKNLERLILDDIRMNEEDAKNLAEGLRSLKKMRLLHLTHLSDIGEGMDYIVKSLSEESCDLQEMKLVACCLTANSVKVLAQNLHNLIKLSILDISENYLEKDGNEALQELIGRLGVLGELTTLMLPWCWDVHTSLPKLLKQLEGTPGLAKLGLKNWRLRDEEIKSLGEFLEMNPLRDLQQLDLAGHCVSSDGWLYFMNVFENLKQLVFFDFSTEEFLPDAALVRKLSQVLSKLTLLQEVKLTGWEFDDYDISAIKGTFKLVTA

For data set [11] the target is unchanged. Kind of data set: Inhibition of NLRC4 inflammasome activation in LPS treated mouse J774.A1 cells assessed as inhibition of IL-1beta secretion at 10 uM pre-incubated for 1 hr followed by flagellin stimulation for 6 hrs by ELISA. The data set is classed as cell-based. Conditions: time 7.0 hrs. The essentials:
as §2

The target in data set [12] is NACHT, LRR and PYD domains-containing protein 3 (Mus musculus) (UniProt Q8R4B8). In words: Inhibition of NLRP3 inflammasome activation in LPS treated mouse J774.A1 cells assessed as inhibition of TNF-alpha secretion at <=3 uM followed by LPS addition measured after 4.5 hrs by ELISA. The data set is classed as cell-based.
Chain of NACHT, LRR and PYD domains-containing protein 3 (Mus musculus) (Q8R4B8 whole entry, the tested form may be a part): as the sequence (Q8R4B8 whole entry, the tested form may be a part) above
Data set [13] has the same target. Kind of data set: Inhibition of NLRP3 inflammasome activation in LPS treated mouse J774.A1 cells assessed as inhibition of ATP-stimulated IL-1beta secretion at 0.1 to 1 uM pre-incubated for 30 mins followed by ATP addition measured after 30 mins by ELISA. The data set is classed as cell-based. Particulars: dose 0.1-1 µM, time 60.0 min. The essentials:
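J774A.1 cells plated at 1 × 10^5 cells/well overnight, primed with E. coli 0111:B4 LPS (final 1 μg/mL) for 4.5 h. Compound added for 30 min, then ATP (5 mM) for 30 min to activate NLRP3. IL-1β in supernatant measured by mouse IL-1β ELISA.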

The target is the same in data set [14]. Kind of data set: Inhibition of NLRP3 inflammasome activation in LPS treated mouse J774.A1 cells assessed as inhibition of nigericin-stimulated IL-1beta secretion at 0.1 to 1 uM pre-incubated for 30 mins followed by nigericin addition measured after 30 mins by ELISA. The data set is classed as cell-based. Particulars: dose 0.1-1 µM, time 60.0 min.
Data set [15] shares this target. Kind of data set: Inhibition of NLRP3 inflammasome activation in LPS treated mouse J774.A1 cells assessed as inhibition of TNF-alpha secretion at 0.1 to 10 uM followed by LPS addition measured after 4.5 hrs by ELISA. The data set is classed as cell-based. Conditions: dose 0.1-10 µM.
The target is the same in data set [16]. In words: Binding affinity to NLRP3 in wild type C57BL/6 mouse brain incubated for 20 mins by autoradiography. The data set is classed as tissue-based. Conditions: tested as the 11C-labelled form. The essentials: (§3)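 Frozen mouse brain sections preincubated in 50 mM Tris-HCl pH 7.4 for 30 min at ambient temperature, then incubated 20 min at ambient temperature with [11C]8 (5 mCi/L, ~1 nM). For blocking, unlabeled ligand (10 μM) added to the incubation solution beforehand (n = 4). Sections washed in Tris-HCl (3 × 5 min), dried, exposed to imaging plates 120 min; ROI signal given as DLU/mm2.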

Data set [17] has the same target. In words: Binding affinity to NLRP3 in wild type C57BL/6 mouse brain incubated for 20 mins in presence of compound 8 by autoradiography. The data set is classed as tissue-based. Conditions: tested as the 11C-labelled form. The essentials:
as §3

Data set [18] has the same target. In words: Binding affinity to NLRP3 in wild type C57BL/6 mouse brain incubated for 20 mins in presence of compound MCC950 by autoradiography. Particulars: tested as the 11C-labelled form. The data set is classed as tissue-based. The method in brief:
as §3

The target is the same in data set [19]. Kind of data set: Binding affinity to NLRP3 in C57BL/6 mouse brain expressing nIrp3-/- incubated for 20 mins by autoradiography. The data set is classed as tissue-based. Particulars: tested as the 11C-labelled form. The essentials: as §3

Molecules are shown by their SMILES. pIC50: −log10 of the molar value. Active and inactive are the calls of the source. The calls are words filed in the database; no cut-off is given here.

Consider `COC(=O)c1ccc(-c2cn(Cc3cc(Cl)ccc3OC)nn2)nc1`, for which the pIC50 in data set [1] was 5.64. Same read-out and setting: under `COC(=O)c1ccc(-c2cn(Cc3cc(Cl)ccc3OC)nn2)c(C)c1` stands 5.69; under `CCCOc1ccc(Cl)cc1Cn1cc(-c2ccc(C(F)(F)F)cc2)nn1`, 4.89. With `COC(=O)c1ccc(-c2cn(Cc3cc(F)cc(F)c3OC)nn2)cc1`, the IC50 entry in data set [1] is on record as “Not Active”. With `COC(=O)c1ccc(-c2cn(Cc3cc(F)c(F)cc3OC)nn2)cc1`, the negative-log IC50 (pIC50) in data set [1] is 5.61.

Consider `COC(=O)c1ccc(-c2cn(Cc3cc(Br)ccc3OC)nn2)cc1`, for which the pIC50 in data set [1] was 5.97. With `COC(=O)c1ccc(-c2cn(Cc3cc(F)ccc3OC)nn2)cc1`, the pIC50 in data set [1] is 5.82.

For the compound `CCCOc1ccc(Cl)cc1Cn1cc(-c2ccc(S(N)(=O)=O)cc2)nn1`, the pIC50 in data set [1] is 5.82. Turning to `COC(=O)c1ccc(-c2cn(Cc3cc(Cl)cc(OC)c3)nn2)cc1`, the pIC50 in data set [1] was 6.29. Regarding `COC(=O)c1ccc(-c2cn(Cc3cccc(Cl)c3)nn2)cc1`, in [1], the pIC50 was 5.67. For `COC(=O)c1ccc(-c2cn(Cc3cc(Cl)ccc3O[11CH3])nn2)cc1`, the SUV in [2] is given as greater than 3. Moreover, the Drug uptake entry in [3], in [4], in data set [5], in data set [6] and in data set [7] was “Active” each time. With `COC(=O)c1ccc(-c2cn(Cc3cc(Cl)ccc3O)nn2)cc1`, in data set [1], the pIC50 is 5.50.

As for `CNC(=O)c1ccc(-c2cn(Cc3cc(Cl)ccc3OC)nn2)cc1`, the pIC50 in data set [1] is 5.38.

On to `CCCOc1ccc(Cl)cc1Cn1cc(-c2ccc(C(=O)OC)cc2)nn1`, for which, in [1], the negative logarithm of the IC50 (pIC50) is 5.92.

Regarding `COC(=O)c1ccc(-c2cn(Cc3ccccc3)nn2)cc1`, the IC50 entry in data set [1] is given as “Not Active”.

`COC(=O)c1ccc(-c2cn(Cc3cc(Cl)ccc3OC)nn2)c(F)c1`: the negative-log IC50 (pIC50) in data set [1] is 5.79. Same read-out and setting: next, `COC(=O)c1ccc(-c2cn(Cc3ccccc3OC)nn2)cc1`: 5.43; `COc1ccc(-c2cn(Cc3cc(Cl)ccc3OC)nn2)cc1`: 5.88. On the same count and under the same terms, next, `COC(=O)c1ccc(-c2cn(Cc3ccccc3OC(F)F)nn2)cc1`: 5.09. With `COC(=O)c1ccc(-c2cn(Cc3cc(Cl)ccc3C(F)(F)F)nn2)cc1`, in data set [1], the IC50 result was “Not Active”. `CCCOc1ccc(Cl)cc1Cn1cc(-c2ccccc2)nn1`: the inhibition entry in data set [8], in [9], in data set [10] and in data set [11] was “Active” in each case. For the same compound, in data set [12], the inhibition result was “inactive”. In the case of `COc1ccc(Cl)cc1Cn1cc(-c2ccc(C(=O)O)cc2)nn1`, in [1], the pIC50 was 4.85.

Consider `COc1ccc(Cl)cc1Cn1cc(-c2ccc(C(=O)N3CCC3)cc2)nn1`, for which the negative-log IC50 (pIC50) in data set [1] was 5.84. For `COC(=O)c1cccc(-c2cn(Cc3cc(Cl)ccc3OC)nn2)c1`, in data set [1], the pIC50 is 5.79. The same measure, in the same setting: next, `CCCOc1ccc(Cl)cc1Cn1cc(-c2ccc(F)cc2)nn1`: 5.37; `COC(=O)c1ccc(-c2cn(Cc3c(OC)ccc(F)c3F)nn2)cc1`: 5.54. For the compound `COC(=O)c1ccc(-c2cn(Cc3cc(Cl)ccc3OC)nn2)cc1`, the inhibition entry in [9], in data set [11] and in data set [15] was “inactive” each time. Further, the inhibition result in data set [13] and in [14] was “Active” throughout. The outcome in data set [16], in data set [17], in data set [18] and in data set [19] was Active.

With `COC(=O)c1ccc(-c2cn(Cc3cc(C(F)(F)F)ccc3OC)nn2)cc1`, in data set [1], the negative-log IC50 (pIC50) is 6.09. In the case of `CCCOc1ccc(Cl)cc1Cn1cc(-c2ccc(C(=O)O)cc2)nn1`, the pIC50 in data set [1] is 4.92. Still for that read-out and setting: next, `CCCOc1ccc(Cl)cc1Cn1cc(-c2ccc(C)cc2)nn1`: 5.08.

The pIC50 is the negative decadic logarithm of the IC50, by convention in mol/L.

The values above are taken from ChEMBL document CHEMBL5532673, “Design and Discovery of Novel NLRP3 Inhibitors and PET Imaging Radiotracers Based on a 1,2,3-Triazole-Bearing Scaffold” (J Med Chem, 2024).
